In the library only some 2.4% were active in any assay of this set; here they are far more common.
ROMK primary = modulates human ROMK potassium channel activity; actives 2% (n = 130,000); Tet-inducible ROMK, thallium flux fluorescence; actives lie on both sides; B-score at 10 µM; P48048;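 active = signal ratio slope over the read window, or its plate-corrected B-score, at least 3 SD from the plate mean, either direction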;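 note: B-score of the F/F0 ratio slope over 7 to 12 s after thallium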
Target sequence (P48048 whole entry, looked up): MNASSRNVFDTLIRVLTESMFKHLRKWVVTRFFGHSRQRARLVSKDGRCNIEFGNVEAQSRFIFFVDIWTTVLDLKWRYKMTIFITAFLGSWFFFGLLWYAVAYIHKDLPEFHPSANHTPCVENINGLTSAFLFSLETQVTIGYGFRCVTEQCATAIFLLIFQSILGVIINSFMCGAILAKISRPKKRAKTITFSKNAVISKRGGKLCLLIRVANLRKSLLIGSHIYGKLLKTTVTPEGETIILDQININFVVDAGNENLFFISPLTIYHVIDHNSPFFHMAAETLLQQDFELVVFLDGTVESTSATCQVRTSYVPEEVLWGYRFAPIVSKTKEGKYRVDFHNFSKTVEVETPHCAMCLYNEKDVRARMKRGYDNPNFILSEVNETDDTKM
b-catenin transl = beta-catenin nuclear translocation modulation; HeLa beta-catenin nuclear translocation, immunofluorescence imaging; nuclear translocation activity, % at 5 µM; actives 0.3% (n = 190,000); AID 1665;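 active = nuclear translocation activity above 50% at 5 µM, with a well cell count of 50 or more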;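 note: per-cell ratio of nuclear to cytoplasmic median beta-catenin stain intensity; plate controls were DMSO negative control for no effect and GSK-3 inhibitor IX positive control for full effect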
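Test system: human HeLa cells, endogenous beta-catenin. Times: 24 h compound exposure, 37°C. Measured by: beta-catenin immunofluorescence imaging with DAPI.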
HSV augment = HSV replication enhancement; HSV replication augmentation in cells, fold increase; maximum fold increase; actives 0.005% (n = 220,000); in the data active = maximum fold increase above about 1.5; tested in PC3 cells
MT stabilizer = stabilizes microtubules in HeLa cells; HeLa tubulin immunostaining HCS, 24 h; share of cells brighter than vehicle mean+2SD; % tubulin-high responders, % at 10 µM; actives 0.83% (n = 200,000);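 active = plate Z-score above 3 for both tubulin-high and condensed-nucleus cell shares, with cell loss under 80%, at 10 µM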;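 note: anti alpha tubulin signal scored within the nucleus-defined area of each cell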
Insulin prom inh = TRM-6 insulin promoter activity inhibition. TRM-6 cells (human fetal islet line), insulin promoter-eGFP reporter, imaging; reporter expression induced with tamoxifen. inhibition, % at 2 µM. actives 0.9% (n = 130,000);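 active = inhibition above the mean plus 3 SD, with well images judged a real hit on visual review, cut at about 60% in these data, passing the limit was not always enough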
* = called active by the depositor; i = inactive; x = no result shown.

SMILES	ROMK primary	b-catenin transl	HSV augment	MT stabilizer	Insulin prom inh
CCCc1noc2c1C(c1ccoc1)C(C#N)=C(N)N2 (stereo unspecified)	-2.6*	0	i	5	x
Cc1cc(C)c2c(c1)-c1c(ssc1=S)C(C)(C)N2C(=O)CSc1nncn1C	x	-1	i	18*	x
CC(=O)CCc1ccc(Oc2nc(-c3cccnc3)nc3ccccc23)cc1	-0.88	5	x	3	-14
COc1ccc(N2CCN(c3nc(Cl)nc(Nc4ccc(F)cc4)n3)CC2)cc1	0.26	x	i	2	x
COc1ccc(S(=O)(=O)Nc2cc(Cl)ccc2OC)cc1	x	45	i	24*	-292
Cc1cccc(N2CCC(N3CCN(C4CCCCC4)C(CCO)C3)CC2)c1C (stereo unspecified)	-2.3	0	i	5	x
CCOC(=O)N1CCC(N2C(=O)c3ccccc3C2Nc2ccc(S(=O)(=O)N3CCOCC3)cc2)CC1 (stereo unspecified)	1.1	-1	i	2	x
CN1C(=O)/C(=C/C=C2\SCCN2C)N(C)C1=S	-0.79	0	i	4	89*
N#C/C(=C\c1ccc(-c2ccc(S(=O)(=O)N3CCOCC3)cc2)o1)C(=O)NC1CC1	-0.3	1	i	4	62*
Cc1ccc2[nH]c(=O)c(CN(CC3CCCO3)C(=S)Nc3ccccc3)cc2c1 (stereo unspecified)	-0.05	0	x	12*	-77
CC(C)C(=O)c1cc2c(cc1NC(=O)c1cccs1)OCCO2	x	x	i	4	71*
CC1CCCCN1CCNC(=O)c1ccc2c(=O)n(CCc3ccccc3)c(=O)[nH]c2c1 (stereo unspecified)	-0.19	0	x	2	-3
COc1cccc(C2CC(c3ccccc3)=NN2S(=O)(=O)c2ccc(C)cc2)c1OC (stereo unspecified)	-8.1*	2	i	9	x
CCOc1ccc(S(=O)(=O)Oc2ccc3ccccc3c2)cc1	0.39	1	i	17*	17
CCOC(=O)C1CCCN(CC(=O)NC2=Nc3ccccc3N=C(C)C2c2ccccc2)C1 (stereo unspecified)	-2.1*	1	i	3	-69
COc1cc(C(=O)N2CCCc3ccccc32)cc(OC)c1OC	x	53*	i	39*	14
COc1ccc([C@@H]2C=C(C(=O)O)O[C@H](OCCCCO)C2)cc1	x	0	i	x	x
CN1CCN(c2ccc(C(=O)c3ccccc3)cc2[N+](=O)[O-])CC1	-1.9	1	i	4	67*
Cc1ccc(/C=N/NC(=O)CCn2nc(C)cc2C)c(C)c1	x	41	i	27*	0
COC(=O)C/C(O)=C(/N=Nc1cccc(C(F)(F)F)c1)C(=O)OC	-0.69	2	i	2	9
N#CC1=C(N)Oc2cc3ccccc3cc2C1c1cccnc1 (stereo unspecified)	x	-1	i	56*	16
Cn1c(=O)cc(OCC(=O)NCc2cccs2)c2ccccc21	x	1	i	1	13
Cc1cc(NCCCCO)n2c(nc3ccccc32)c1C#N	0.67	-3	i	3	-105
CC(C)C(=O)c1cc2c(cc1NC(=O)c1ccccc1)OCCO2	x	x	i	2	89*
N#C/C(=C\C1CC2C=CC1C2)c1nc2ccccc2[nH]1 (stereo unspecified)	x	1	i	2	79*
SMILES	ROMK primary	b-catenin transl	HSV augment	MT stabilizer	Insulin prom inh
CC(=O)c1c(OC(=O)c2ccc(C)cc2)c2ccccc2n1C	x	0	i	2	100*
CC(NC(=O)c1ccccc1)C(=O)N/N=C/c1cccc([N+](=O)[O-])c1 (stereo unspecified)	0.4	0	i	2	-25
CSc1cc(-c2ccc(Cl)cc2)n(Cc2ccccc2)c(=O)c1C#N	-0.0038	x	i	1	12
O=C(NCc1ccco1)C(c1cccs1)N(C(=O)C1COc2ccccc2O1)c1cccc(O)c1 (stereo unspecified)	-7.2*	2	i	8	x
Cc1cccc(C(=O)NC(=S)NNC(=O)COc2ccc(Cl)cc2)c1	3.3*	4	i	3	x
N#Cc1ccc(/C=N/NC(=O)c2cc(-c3cccs3)nc3ccccc23)cc1	x	116*	i	17*	x
Cc1cccc(C2=NNC(=O)C(c3ccc(Cl)cc3)C2)c1 (stereo unspecified)	-1.5	-2	i	3	100*
COc1ccc(C2C(C#N)=C(N)Oc3cc(O)ccc32)cc1OC (stereo unspecified)	0.32	-2	i	7	x
O=C(Nc1ccccc1)NC1CCCCNC1=O (stereo unspecified)	-0.39	-1	i	x	x
Cc1cccc(/C=N\NC(=O)c2ccccc2-n2cccc2)c1	0.3	-2	i	3	21
